Results as given in ChEMBL document CHEMBL1770121 (Bioorg Med Chem, 2011).
Values after ≈ are worked out from the molar mass of the structure shown.

Assays:
[1] = Inhibition of bovine brain tubulin polymerization after 20 mins by turbidimetry; parameters: species or system Bos taurus
Method in brief: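 Varying concentrations were preincubated with 10 µM tubulin in glutamate buffer at 30 °C, then cooled to 0 °C. GTP was added and the mixtures moved to 0 °C cuvettes in a recording spectrophotometer. Assembly was followed by turbidity on warming to 30 °C.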

[2] = tested on: A549; assay: Antiproliferative activity against human A549 cells after 48 hrs by MTT assay; type: functional, cell-based; settings: A549, 48 h
Method in brief: (§1)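 Log-phase cells grown in RPMI 1640 with 10% FBS were seeded at 2 × 10⁴ cells/mL and left 24 h at 37 °C, 5% CO₂. […] After 48 h MTT was added and the formazan dissolved in 10% SDS–5% isobutyl alcohol–0.01 M HCl overnight at 37 °C. OD was read at 570 nm, three replicate wells per concentration.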

[3] = tested on: B16-F10; assay: Antiproliferative activity against mouse B16F10 cells after 48 hrs by MTT assay; type: functional, cell-based; settings: B16-F10, 48 h; method in brief: as §1
[4] = tested on: HepG2; assay: Antiproliferative activity against human HepG2 cells after 48 hrs by MTT assay; type: functional, cell-based; settings: HepG2, 48 h; method in brief: as §1
[5] = tested on: B16-F10; assay: Cell cycle arrest in mouse B16F10 cells assessed as accumulation at Go/G1 phase at 1 ug/ml after 24 hrs by flow cytometry (Rbv = 66.15%); type: functional
[6] = tested on: B16-F10; assay: Cell cycle arrest in mouse B16F10 cells assessed as accumulation at S phase at 1 ug/ml after 24 hrs by flow cytometry (Rbv = 14.96%); type: functional
[7] = tested on: B16-F10; assay: Cell cycle arrest in mouse B16F10 cells assessed as accumulation at G2/M phase at 1 ug/ml after 24 hrs by flow cytometry (Rbv = 12.27%); type: functional
[8] = tested on: B16-F10; assay: Cell cycle arrest in mouse B16F10 cells assessed as accumulation at S phase at 5 ug/ml after 24 hrs by flow cytometry (Rbv = 14.96%); type: functional
[9] = tested on: B16-F10; assay: Cell cycle arrest in mouse B16F10 cells assessed as accumulation at Go/G1 phase at 5 ug/ml after 24 hrs by flow cytometry (Rbv = 66.15%); type: functional
[10] = tested on: B16-F10; assay: Cell cycle arrest in mouse B16F10 cells assessed as accumulation at G2/M phase at 5 ug/ml after 24 hrs by flow cytometry (Rbv = 12.27%); type: functional

| IC50 [1] [µg/mL] | IC50 [2] [µg/mL] | IC50 [3] [µg/mL] | IC50 [4] [µg/mL] | Structure (SMILES) | Activity [5] [%] | Activity [6] [%] | Activity [7] [%] | Activity [8] [%] | Activity [9] [%] | Activity [10] [%] |
| --- | --- | --- | --- | --- | --- | --- | --- | --- | --- | --- |
| 94 (≈ 199 µM) | 8.7 (≈ 18.4 µM) | 5.3 (≈ 11.2 µM) | 12.9 (≈ 27.3 µM) | CCCCOc1ccc(C(=O)/C=C/c2c(/C=C/c3ccc(OC)cc3)cc(OC)cc2OC)cc1 | – | – | – | – | – | – |
| 26 (≈ 58.5 µM) | 7.5 (≈ 16.9 µM) | 6.4 (≈ 14.4 µM) | 8 (≈ 18 µM) | CCOc1ccc(C(=O)/C=C/c2c(/C=C/c3ccc(OC)cc3)cc(OC)cc2OC)cc1 | – | – | – | – | – | – |
| 72 (≈ 150 µM) | 8.3 (≈ 17.3 µM) | 6.5 (≈ 13.6 µM) | 12.9 (≈ 26.9 µM) | COc1ccc(/C=C/c2cc(OC)cc(OC)c2/C=C/C(=O)c2ccc(Br)cc2)cc1 | – | – | – | – | – | – |
| 43 (≈ 99.9 µM) | 4.5 (≈ 10.5 µM) | 5.8 (≈ 13.5 µM) | 4.9 (≈ 11.4 µM) | COc1ccc(/C=C/c2cc(OC)cc(OC)c2/C=C/C(=O)c2ccc(OC)cc2)cc1 | – | – | – | – | – | – |
| 42 (≈ 101 µM) | 5.9 (≈ 14.2 µM) | 6.1 (≈ 14.7 µM) | 5.3 (≈ 12.8 µM) | COc1ccc(/C=C/c2cc(OC)cc(OC)c2/C=C/C(=O)c2ccccc2C)cc1 | – | – | – | – | – | – |
| 34 (≈ 84.9 µM) | 3.9 (≈ 9.74 µM) | 3.7 (≈ 9.24 µM) | 6.8 (≈ 17 µM) | COc1ccc(/C=C/c2cc(OC)cc(OC)c2/C=C/C(=O)c2ccccc2)cc1 | – | – | – | – | – | – |
| 80 (≈ 184 µM) | 6.4 (≈ 14.7 µM) | 4.9 (≈ 11.3 µM) | 13.6 (≈ 31.3 µM) | COc1ccc(/C=C/c2cc(OC)cc(OC)c2/C=C/C(=O)c2ccc(Cl)cc2)cc1 | – | – | – | – | – | – |
| 47 (≈ 100 µM) | 5.9 (≈ 12.6 µM) | 7.5 (≈ 16 µM) | 10.8 (≈ 23 µM) | COc1ccc(/C=C/c2cc(OC)cc(OC)c2/C=C/C(=O)c2ccc(Cl)c(Cl)c2)cc1 | – | – | – | – | – | – |
| 76 (≈ 159 µM) | 8.1 (≈ 16.9 µM) | 5.1 (≈ 10.6 µM) | 13 (≈ 27.1 µM) | COc1ccc(/C=C/c2cc(OC)cc(OC)c2/C=C/C(=O)c2cccc(Br)c2)cc1 | – | – | – | – | – | – |
| 150 (≈ 320 µM) | 7.8 (≈ 16.6 µM) | 4.3 (≈ 9.18 µM) | 18.7 (≈ 39.9 µM) | COc1ccc(/C=C/c2cc(OC)cc(OC)c2/C=C/C(=O)c2ccc(C(F)(F)F)cc2)cc1 | – | – | – | – | – | – |
| 58 (≈ 99.2 µM) | 7.9 (≈ 13.5 µM) | 12.7 (≈ 21.7 µM) | 11.6 (≈ 19.8 µM) | CCCCCCCCCCCCOc1ccc(C(=O)/C=C/c2c(/C=C/c3ccc(OC)cc3)cc(OC)cc2OC)cc1 | – | – | – | – | – | – |
| 55 (≈ 113 µM) | 9.4 (≈ 19.3 µM) | 6.7 (≈ 13.8 µM) | 11.1 (≈ 22.8 µM) | CCCC(C)Oc1ccc(C(=O)/C=C/c2c(/C=C/c3ccc(OC)cc3)cc(OC)cc2OC)cc1 (configuration not stated) | – | – | – | – | – | – |
| 41 (≈ 94.3 µM) | 5.6 (≈ 12.9 µM) | 3.3 (≈ 7.59 µM) | 9.5 (≈ 21.8 µM) | COc1ccc(/C=C/c2cc(OC)cc(OC)c2/C=C/C(=O)c2cccc(Cl)c2)cc1 | – | – | – | – | – | – |
| 158 (≈ 692 µM) | 30.4 (≈ 133 µM) | 37.3 (≈ 163 µM) | 38.9 (≈ 170 µM) | Oc1ccc(/C=C/c2cc(O)cc(O)c2)cc1 [RESVERATROL] | – | – | – | – | – | – |
| 64 (≈ 153 µM) | 6.6 (≈ 15.8 µM) | 5.3 (≈ 12.7 µM) | 12.2 (≈ 29.2 µM) | COc1ccc(/C=C/c2cc(OC)cc(OC)c2/C=C/C(=O)c2ccc(F)cc2)cc1 | – | – | – | – | – | – |
| 33 (≈ 70 µM) | 5.4 (≈ 11.5 µM) | 8.1 (≈ 17.2 µM) | 6.3 (≈ 13.4 µM) | CCN(CC)c1ccc(C(=O)/C=C/c2c(/C=C/c3ccc(OC)cc3)cc(OC)cc2OC)cc1 | – | – | – | – | – | – |
| 59 (≈ 137 µM) | 6.1 (≈ 14.2 µM) | 4.3 (≈ 9.99 µM) | 11.6 (≈ 26.9 µM) | COc1ccc(/C=C/c2cc(OC)cc(OC)c2/C=C/C(=O)c2cccc(OC)c2)cc1 | – | – | – | – | – | – |
| 4.1 (≈ 9.57 µM) | 0.3 (≈ 0.7 µM) | 4 (≈ 9.33 µM) | 0.9 (≈ 2.1 µM) | COc1ccc(/C=C/c2cc(OC)cc(OC)c2/C=C/C(=O)c2ccc(C)cc2C)cc1 | – | – | – | – | – | – |
| 36 (≈ 86.6 µM) | 3.8 (≈ 9.15 µM) | 2.8 (≈ 6.74 µM) | 7.5 (≈ 18.1 µM) | COc1ccc(/C=C/c2cc(OC)cc(OC)c2/C=C/C(=O)c2ccc(N)cc2)cc1 | – | – | – | – | – | – |
| 2.6 (≈ 6.07 µM) | 0.1 (≈ 0.233 µM) | 1.4 (≈ 3.27 µM) | 0.2 (≈ 0.467 µM) | COc1ccc(/C=C/c2cc(OC)cc(OC)c2/C=C/C(=O)c2ccc(C)c(C)c2)cc1 | 39.65 | 13.99 | 31.5 | 7.04 | 10.05 | 72.1 |
| 44 (≈ 92.3 µM) | 4.6 (≈ 9.65 µM) | 10.6 (≈ 22.2 µM) | 10.5 (≈ 22 µM) | COc1ccc(/C=C/c2cc(OC)cc(OC)c2/C=C/C(=O)c2ccc(-c3ccccc3)cc2)cc1 | – | – | – | – | – | – |
| 29 (≈ 70 µM) | 3.6 (≈ 8.69 µM) | 5.3 (≈ 12.8 µM) | 4.8 (≈ 11.6 µM) | COc1ccc(/C=C/c2cc(OC)cc(OC)c2/C=C/C(=O)c2ccc(C)cc2)cc1 | – | – | – | – | – | – |
| 38 (≈ 78.3 µM) | 3.8 (≈ 7.83 µM) | 3.3 (≈ 6.8 µM) | 7.3 (≈ 15 µM) | COc1ccc(/C=C/c2cc(OC)cc(OC)c2/C=C/C(=O)c2ccc(N3CCOCC3)cc2)cc1 | – | – | – | – | – | – |
| 131 (≈ 262 µM) | 8.4 (≈ 16.8 µM) | 10.4 (≈ 20.8 µM) | 16.2 (≈ 32.4 µM) | CCCCCCOc1ccc(C(=O)/C=C/c2c(/C=C/c3ccc(OC)cc3)cc(OC)cc2OC)cc1 | – | – | – | – | – | – |

| Structure (SMILES) | IC50 [1] [µg/mL] | IC50 [2] [µg/mL] | IC50 [3] [µg/mL] | IC50 [4] [µg/mL] | Activity [5] [%] | Activity [6] [%] | Activity [7] [%] | Activity [8] [%] | Activity [9] [%] | Activity [10] [%] |
| --- | --- | --- | --- | --- | --- | --- | --- | --- | --- | --- |
| COc1cc2c(c(OC)c1OC)-c1ccc(OC)c(=O)cc1[C@@H](NC(C)=O)CC2 [COLCHICINE] | – | 0.12 (≈ 0.3 µM) | 0.5 (≈ 1.25 µM) | 0.23 (≈ 0.576 µM) | 2.65 | 2.29 | 90.46 | – | – | – |
| COc1ccc(/C=C\c2cc(OC)c(OC)c(OC)c2)cc1O [COMBRETASTATIN A4] | 0.7 (≈ 2.21 µM) | 0.09 (≈ 0.284 µM) | 0.4 (≈ 1.26 µM) | 0.19 (≈ 0.601 µM) | – | – | – | – | – | – |
